The source made the active and inactive calls.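 Rule for the calls, unless noted: active = NADPH fluorescence slope more negative than the mean of all samples by about 3 SD, 99.7% confidence; inactive = the rest.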

A short description of assay [1]: inhibitors of TNFa-induced NFkB p65 translocation, primary screen, imaging, HUVEC, MLSMR starter and 10KST1 sets (AID 438;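 active = inhibition above 20% together with a positive visual image hit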;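 note: compound added about 3h40 before a 20 min TNFalpha stimulation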;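 for inhibition: signal is the nuclear over cytoplasmic p65 intensity ratio per well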). Conditions: HUVEC TNFa-induced p65 nuclear translocation; cell count: measured here: nuclei count (cytotoxicity indicator), at 2.08 µM; inhibition: at 2 µM, stronger effect = higher value, 0% TNFa-plus-vehicle, 100% no-TNFa wells.
Assay [2] in a line: endothelial E-selectin expression blockers – imaging, HUVEC, immunofluorescence, MLSMR starter and 10KST1 sets, primary screen (AID 487;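 active = visually confirmed hit in the image check and inhibition above 20%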;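 for inhibition: signal is fraction of cell area covered by stained E-selectin grains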;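 for nuclei count: 100% = median nuclei count of all wells on the same plate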). Conditions: HUVEC TNFalpha-induced E-selectin immunofluorescence imaging, at 2 µM; inhibition: stronger effect = higher value; nuclei count: measured here: cell number, toxicity.
A short description of assay [3]: Primary imaging screen for DUSP6 inhibitors that restore phospho-Erk in transfected HeLa cells, chemical complementation (AID 609;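 active = compounds giving at least 50% inhibition in the cell-based MKP-3 phosphatase rescue imaging test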;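 for inhibition: phospho-Erk level distribution per well compared with pooled transfected vehicle control wells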). The note with it: HeLa MKP-3 transfected, phospho-Erk imaging KS statistic, at 10 µM, cells stimulated with TPA for 15 min.
The target in assay [4] is Dual specificity protein phosphatase 6 (Homo sapiens) (UniProt Q16828). Described as above. The note with it: HeLa MKP-3 transfected, phospho-Erk imaging KS statistic; at 10 µM; stronger effect = higher value; cells stimulated with TPA for 15 min.
Assay [5] addresses Voltage-gated potassium channel subunit beta-2 (Rattus norvegicus) (UniProt P62483). The experiment in a line: inhibitors of rat Kvbeta2 reductase activity – biochemical, NADPH fluorescence, primary screen (AID 622;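 active = fluorescence slope higher than the sample average by over 3 SD, cut at about -0.22 in these data, passing the limit was not always enough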;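 note: slope of raw intensity against log time taken from 70 to 1610 s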). The note with it: recombinant KvBeta, 4-cyanobenzaldehyde reduction, at 10 µM, stronger effect = higher value.
Assay [6] has the same target. The experiment in a line: enhancers of rat Kvbeta2 NADPH turnover – biochemical, NADPH fluorescence, primary screen (AID 623).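 Note: fluorescence intensity change per second fitted from 20 to 320 s.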 The note with it: Recombinant KvBeta, NADPH fluorescence decrease slope, 10 min; at 10 µM; stronger effect = lower value.
The target in assay [7] is Alpha-2C adrenergic receptor (Homo sapiens) (UniProt P18825). The experiment in a line: compounds altering alpha2C-coupled GIRK flux – cell-based, HEK293 alpha2C/GIRK1/2, thallium flux, primary screen (AID 624;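 active = fluorescence slope after compound addition differing from the mean of all screened samples at 99.7% confidence, in either direction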;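 note: slope of fluorescence ratio to pre-addition baseline per second over 15 to 24 s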). The note with it: thallium flux BTC fluorescence, at 10 µM, actives lie on both sides.
Assay [8] in a line: inhibitors of larval lipid processing in zebrafish, primary screen, whole organism, PED6 fluorescence, gall bladder and intestine (AID 686;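 active = a full or partial loss of lipid-probe fluorescence in the fish gall bladder, intestine or both, judged by eye; inactive = no fluorescence loss, or compound toxic to the fish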;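 note: larvae 5 to 7 days old with five fish per well; signal comes from phospholipase A2 cleavage of quenched PED6 carried via bile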). Conditions: Zebrafish larvae PED6 lipid processing, fluorescence scoring; screened at 20 µM (by protocol). The procedure, abridged: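 system = live zebrafish larvae aged 5-7 days, whole organism | probe or stimulus = ingested quenched lipid PED6 at 100 nM | doses = 20 µM single dose | timing = overnight exposure | detection = fluorescence microscopy with visual scoring of gall bladder and intestine | read-out = visual per-well fluorescence inhibition score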

Assay [9] is described as follows: loss of swimming-algae plug formation – whole organism, Chlamydomonas reinhardtii, WT vs cilia-less mutant, absorbance, 96-well, primary screen (AID 463189;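 active = inhibition at or above 50% relative to wild type and mutant plate controls; inactive = inhibition below 50%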;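 note: 0% = wild type cc124 cells in DMSO and 100% = ciliumless bld1 mutant cells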). The note with it: Chlamydomonas reinhardtii gravitaxis, OD600 absorbance, 2 days; at 10 µM; stronger effect = higher value.
[10] abbreviates: measured here: cell density z-score.
Setting [11] is: measured here: nuclear c-Myc green intensity z-score.
Setting [12] is: measured here: nuclear pErk red intensity z-score, stronger effect = higher value.

Sequence of Alpha-2C adrenergic receptor (Homo sapiens) (P18825 whole entry, looked up): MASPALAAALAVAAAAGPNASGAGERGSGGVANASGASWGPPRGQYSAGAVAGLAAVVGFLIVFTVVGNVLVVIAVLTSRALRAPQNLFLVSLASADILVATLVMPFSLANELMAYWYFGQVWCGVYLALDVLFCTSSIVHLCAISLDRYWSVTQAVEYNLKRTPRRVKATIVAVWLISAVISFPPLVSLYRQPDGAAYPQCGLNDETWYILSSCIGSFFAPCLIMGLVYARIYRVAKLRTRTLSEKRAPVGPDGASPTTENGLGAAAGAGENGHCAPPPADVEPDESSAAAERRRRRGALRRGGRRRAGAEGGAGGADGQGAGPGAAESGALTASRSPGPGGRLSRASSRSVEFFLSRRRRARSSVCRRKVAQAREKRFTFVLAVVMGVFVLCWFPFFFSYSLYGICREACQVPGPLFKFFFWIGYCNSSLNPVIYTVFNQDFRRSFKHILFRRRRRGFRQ
Sequence of Voltage-gated potassium channel subunit beta-2 (Rattus norvegicus) (P62483 whole entry, looked up): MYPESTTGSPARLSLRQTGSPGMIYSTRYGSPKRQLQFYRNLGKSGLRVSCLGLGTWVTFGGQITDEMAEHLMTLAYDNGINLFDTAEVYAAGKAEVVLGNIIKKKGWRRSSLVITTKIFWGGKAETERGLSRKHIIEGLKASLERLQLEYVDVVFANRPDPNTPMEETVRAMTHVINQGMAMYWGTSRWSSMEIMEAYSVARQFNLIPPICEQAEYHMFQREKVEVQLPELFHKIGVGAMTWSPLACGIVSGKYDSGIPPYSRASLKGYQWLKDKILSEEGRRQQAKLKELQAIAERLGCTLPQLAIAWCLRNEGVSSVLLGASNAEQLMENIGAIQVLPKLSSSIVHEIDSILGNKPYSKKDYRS
Sequence of Dual specificity protein phosphatase 6 (Homo sapiens) (Q16828 whole entry, looked up): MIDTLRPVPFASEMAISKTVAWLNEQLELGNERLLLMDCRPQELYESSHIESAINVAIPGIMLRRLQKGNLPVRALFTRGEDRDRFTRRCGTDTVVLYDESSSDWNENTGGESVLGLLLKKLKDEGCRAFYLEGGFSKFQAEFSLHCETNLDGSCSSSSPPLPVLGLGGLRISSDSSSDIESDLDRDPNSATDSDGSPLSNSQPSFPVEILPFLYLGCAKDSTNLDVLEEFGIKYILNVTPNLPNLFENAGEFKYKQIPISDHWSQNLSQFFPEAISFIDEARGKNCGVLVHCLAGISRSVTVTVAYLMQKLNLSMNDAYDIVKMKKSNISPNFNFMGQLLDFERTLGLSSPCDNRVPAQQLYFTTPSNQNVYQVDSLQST

By inhibition is commonly meant the relative decrease from the control value, in per cent. As for `CC(=O)N=C(N)Sc1nc2ccccc2[nH]1`, the cell count in [1] came out at 570. Also, the inhibition in [1] is -2.8% (inactive); in assay [2], -55% (inactive); in assay [4] it was 22.1% (inactive); in [9] it was 4.16% (inactive). Also, the nuclei count in assay [2] was 161%. The z-score in [3] (setting [10]) is -0.578; in [3] (setting [11]), 0.85; in [3] (setting [12]), 0.434. The fluorescence slope in assay [5] was -0.462 (inactive). Further, the NADPH fluorescence slope in assay [6] is -0.000171 (inactive). For the same molecule, the slope in assay [7] was 0.00501 (inactive). Further, the molecule was called inactive in assay [8].
On to `Cc1ccc(-c2ccccc2NC(=O)C2C3C=CC(C3)C2C(=O)O)o1` (centres undefined), for which the cell count in [1] worked out at 553. The inhibition in assay [1] was -2.2% (inactive); in assay [2], -4.5% (inactive); in assay [4], 14% (inactive); in assay [9] it was 7.64% (inactive). For the same molecule, in assay [2], the nuclei count worked out at 154%. Moreover, the z-score in assay [3] (setting [10]) is 0.45; in assay [3] (setting [11]), -0.671; in assay [3] (setting [12]) it was -0.083. Besides, the fluorescence slope in [5] was -0.352 (inactive). The NADPH fluorescence slope in [6] is 5.5e-06 (inactive). Also, the slope in [7] was 0.00466 (inactive). In assay [8], the molecule was called inactive.
Turning to `N#CC1=C2SCC(O)(c3ccccc3)N2C(=O)CC1c1ccccc1` (centres undefined), in [1], the cell count was determined as 487. Moreover, the inhibition in [1] was 0.4% (inactive); in [2], -39.3% (inactive); in assay [4], -3.98% (inactive); in assay [9], 13.3% (inactive). Also, the nuclei count in assay [2] was found to be 98.1%. For the same molecule, the z-score is -0.384 in assay [3] (setting [10]), -0.62 in assay [3] (setting [11]) and 2.84 in assay [3] (setting [12]). For the same molecule, in assay [5], the fluorescence slope was -0.459 (inactive). Also, in [6], the NADPH fluorescence slope is -0.00022 (inactive). Also, in [7], the slope was 0.00444 (inactive). Also, the result in [8] was inactive.
In the case of `Cn1cc(Br)cc2nc(C(F)(F)F)nc1-2`, the cell count in assay [1] was 534. For the same molecule, the inhibition in assay [1] was -11.2% (inactive); in [2], -143% (inactive); in assay [4], 29.7% (inactive); in [9], 20% (inactive). This molecule also had a nuclei count in assay [2] of 133%. Moreover, the z-score in [3] (setting [10]) was 0.955; in [3] (setting [11]), -1.14; in [3] (setting [12]), -0.53. For the same molecule, the fluorescence slope in assay [5] was -0.532 (inactive). For the same molecule, the NADPH fluorescence slope in [6] is -2.5e-05 (inactive). Also, the slope in [7] was 0.00656 (inactive). Moreover, the molecule was classed as inactive in assay [8].
On to `Cc1[nH]nc2cn[nH]c12`, for which the cell count in assay [1] worked out at 531. Also, the inhibition was -7.3% (inactive) in assay [1], -92.8% (inactive) in assay [2], -5.89% (inactive) in [4] and 4.67% (inactive) in [9]. The molecule further came in with a nuclei count in assay [2] of 130%. In addition, the z-score was -0.515 in [3] (setting [10]), 1.09 in assay [3] (setting [11]) and 1.21 in [3] (setting [12]). Further, the fluorescence slope in [5] is -0.526 (inactive). For the same molecule, in assay [6], the NADPH fluorescence slope was -5.7e-05 (inactive). The slope in [7] is 0.00413 (inactive). For the same molecule, the molecule was called inactive in [8].
As for `COCc1cc(=O)[nH]c(Nc2nc3ccc(C)cc3o2)n1`, the cell count in assay [1] was found to be 568. The inhibition is -19% (inactive) in assay [1], -52.2% (inactive) in assay [2], -3.97% (inactive) in assay [4] and 2.95% (inactive) in [9]. In addition, the nuclei count in assay [2] was 156%. In addition, the z-score in assay [3] (setting [10]) was 0.289; in [3] (setting [11]) it was 0.499; in assay [3] (setting [12]), -0.0408. Also, in assay [5], the fluorescence slope is -0.463 (inactive). In assay [6], the NADPH fluorescence slope was -4.8e-05 (inactive). For the same molecule, in assay [7], the slope is 0.00626 (inactive). Moreover, the result in assay [8] was inactive.
On to `Cc1ccc(C2/C(=C(\O)c3cnn(-c4ccccc4)c3C)C(=O)C(=O)N2CCN(C)C)o1` (centres undefined), for which the cell count in assay [1] came out at 488. The inhibition in [1] is 4.7% (inactive); in assay [2] it was -57.2% (inactive); in assay [4], 5.26% (inactive); in [9], -22.8% (inactive). The molecule further returned a nuclei count in assay [2] of 108%. For the same molecule, the results for the z-score in [3] (setting [10]), in assay [3] (setting [11]) and in assay [3] (setting [12]) were -0.998, 2.35 and 1.95, respectively. Also, the fluorescence slope in assay [5] is -0.583 (inactive). For the same molecule, in assay [6], the NADPH fluorescence slope is -3.5e-05 (inactive). Moreover, the slope in [7] is 0.00573 (inactive). Further, in assay [8], the call was inactive.
For `COc1cc(/C=N/O)ccc1OCc1ccc(C(=O)O)cc1`, the cell count in assay [1] turned out to be 587. Further, the inhibition was -21.9% (inactive) in assay [1], -51.1% (inactive) in [2], -0.608% (inactive) in assay [4] and -7.38% (inactive) in [9]. In [2], this molecule had a nuclei count of 154%. The z-score in assay [3] (setting [10]) is -1.09; in [3] (setting [11]), 0.882; in assay [3] (setting [12]), 0.52. The fluorescence slope in [5] was -0.357 (inactive). Further, the NADPH fluorescence slope in assay [6] is -5.9e-05 (inactive). In addition, in assay [7], the slope was 0.00492 (inactive). In [8], the outcome was inactive.
Regarding `CCNc1nc(Oc2ccccc2)nc(OC(C)C(=O)OCC)n1` (centres undefined), in assay [1], the cell count was 674. For the same molecule, the inhibition in [1] is 1.4% (inactive); in [2], -19.3% (inactive); in assay [4] it was -2.07% (inactive); in [9] it was -3.35% (inactive). Also, in assay [2], the nuclei count came to 172%. For the same molecule, the figures for the z-score in [3] (setting [10]), in assay [3] (setting [11]) and in [3] (setting [12]) were -0.682, -0.0206 and 2.56, respectively. Also, in [5], the fluorescence slope was -0.532 (inactive). In addition, the NADPH fluorescence slope in [6] is -6.7e-05 (inactive). Besides, the slope in assay [7] is 0.00506 (inactive). The molecule was called inactive in assay [8].
For `Cc1nc(SCC(=O)c2ccccc2)c(C#N)c(-c2ccco2)c1C(=O)NCc1ccco1`, in [1], the cell count was 391. The inhibition was 0.8% (inactive) in [1], 17.3% (inactive) in [2], 11.4% (inactive) in assay [4] and 10.9% (inactive) in assay [9]. In assay [2], this molecule registered a nuclei count of 138%. The z-score in assay [3] (setting [10]) was 0.205; in [3] (setting [11]), -0.115; in assay [3] (setting [12]) it was 1.15. In [5], the fluorescence slope is -0.39 (inactive). Also, the NADPH fluorescence slope in [6] was -0.000131 (inactive). For the same molecule, the slope in assay [7] was 0.0062 (inactive). Further, the outcome in assay [8] was inactive.
As to `CCOC(=O)CC(=O)CSc1nc(N)c(C#N)c(-c2ccc(F)cc2)c1C#N`, the cell count in assay [1] worked out at 650. The inhibition is -5.7% (inactive) in [1], 44% (inactive) in assay [2], -7.28% (inactive) in assay [4] and -14.2% (inactive) in assay [9]. Moreover, the nuclei count in [2] is 167%. In addition, the z-score is -1.03 in assay [3] (setting [10]), 0.96 in assay [3] (setting [11]) and 2.1 in assay [3] (setting [12]). Further, in assay [5], the fluorescence slope is -0.366 (inactive). In [6], the NADPH fluorescence slope is -6.3e-05 (inactive). Besides, in [7], the slope was 0.00627 (inactive). Moreover, the result in assay [8] was inactive.
As for `COc1ccc(CCNc2nc3c(c(=O)n(C)c(=O)n3C)n2C)cc1OC`, the cell count in [1] was found to be 604. For the same molecule, the inhibition is -9.9% (inactive) in [1], -63.1% (inactive) in [2], -4.27% (inactive) in assay [4] and -4.62% (inactive) in assay [9]. This molecule also gave a nuclei count in assay [2] of 146%. In addition, the z-score in [3] (setting [10]) is 1.46; in assay [3] (setting [11]) it was -0.0832; in assay [3] (setting [12]), 0.95. The fluorescence slope in assay [5] is -0.425 (inactive). Moreover, the NADPH fluorescence slope in assay [6] is -6e-05 (inactive). Also, the slope in assay [7] is 0.00693 (inactive). The molecule was classed as inactive in assay [8].
For the molecule `CC1(C)Cc2c(c(N3CCOCC3)nc3snc(N)c23)CO1`, the cell count in assay [1] amounted to 554. The inhibition in [1] is -1.3% (inactive); in assay [2], -78.1% (inactive); in assay [4], 1.48% (inactive); in assay [9], 22.3% (inactive). Besides, the nuclei count in assay [2] amounted to 140%. In addition, the z-score in [3] (setting [10]) is 0.144; in assay [3] (setting [11]), -0.616; in [3] (setting [12]), 0.222. In assay [5], the fluorescence slope is -0.281 (inactive). For the same molecule, in [6], the NADPH fluorescence slope was -1.1e-05 (inactive). For the same molecule, in [7], the slope is 0.00566 (inactive). For the same molecule, the molecule was called inactive in assay [8].

These data come from PubChem BioAssay.
